# Test system: Thoracic aorta
# Test: Vasodilatory activity in Wistar rat thoracic aorta assessed as reduction of norepinephrine hydrochloride-induced vasoconstriction
# Assay type: functional, tissue-based
# Outline: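 Isolated rat aorta preparation with contractile response recorded. Compounds were dissolved in DMSO, with vehicle-only controls run at the same DMSO concentrations. Relaxation was plotted against compound concentration (mM) to give concentration–response curves, and IC50 was calculated by the best-fit line technique.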
row,SMILES,IC50 [µM]
1,CCOc1nc(-c2ccccc2)cc(-c2ccccc2OCCOc2ccccc2-c2cc(-c3ccccc3)nc(OCC)c2C#N)c1C#N,862
2,COc1nc(-c2ccc(Cl)cc2)cc(-c2ccccc2OCCOc2ccccc2-c2cc(-c3ccc(Cl)cc3)nc(OC)c2C#N)c1C#N,665
3,CCOc1nc(-c2ccc(Cl)cc2)cc(-c2ccccc2OCCOc2ccccc2-c2cc(-c3ccc(Cl)cc3)nc(OCC)c2C#N)c1C#N,622
4,COc1nc(-c2ccc(F)cc2)cc(-c2ccccc2OCCOc2ccccc2-c2cc(-c3ccc(F)cc3)nc(OC)c2C#N)c1C#N,517
5,CCOc1nc(-c2ccc(F)cc2)cc(-c2ccccc2OCCOc2ccccc2-c2cc(-c3ccc(F)cc3)nc(OCC)c2C#N)c1C#N,470
6,COc1ccc(-c2cc(-c3ccccc3OCCOc3ccccc3-c3cc(-c4ccc(OC)cc4)nc(OC)c3C#N)c(C#N)c(OC)n2)cc1,890
7,CCOc1nc(-c2ccc(OC)cc2)cc(-c2ccccc2OCCOc2ccccc2-c2cc(-c3ccc(OC)cc3)nc(OCC)c2C#N)c1C#N,696
8,COc1nc(-c2cccs2)cc(-c2ccccc2OCCOc2ccccc2-c2cc(-c3cccs3)nc(OC)c2C#N)c1C#N,1270

# Continued by falling IC50, values first:
row,IC50 [µM],SMILES
1,1050,COc1nc(-c2ccccc2)cc(-c2ccccc2OCCOc2ccccc2-c2cc(-c3ccccc3)nc(OC)c2C#N)c1C#N
2,970,CCOc1nc(-c2ccc(O)cc2)cc(-c2ccccc2OCCOc2ccccc2-c2cc(-c3ccc(O)cc3)nc(OCC)c2C#N)c1C#N
3,865,CCOc1nc(-c2cccs2)cc(-c2ccccc2OCCOc2ccccc2-c2cc(-c3cccs3)nc(OCC)c2C#N)c1C#N
4,795,COc1nc(-c2ccc(C)cc2)cc(-c2ccccc2OCCOc2ccccc2-c2cc(-c3ccc(C)cc3)nc(OC)c2C#N)c1C#N

# From ChEMBL document CHEMBL1275311, “Synthesis and vasodilation activity of some novel bis(3-pyridinecarbonitrile) derivatives” (Eur J Med Chem, 2010)
